Compound activity as filed in PubChem.
M4 ag – CHRM4 agonism in calcium assay; P08173; 0.14% of 360,000 active; AID 624127; CHO-K1 hM4/Gqi5, Fluo-8 calcium fluorescence; vehicle 0%, full acetylcholine response 100%; activation, % at 3 µM;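 active = activation above the run mean over all test wells plus 3 SD, cut at about 32% in these data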;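 note: peak over basal fluorescence ratio per well then scaled between controls; 0% = DMSO wells and 100% = acetylcholine at EC100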
Target sequence (P08173 whole entry, looked up): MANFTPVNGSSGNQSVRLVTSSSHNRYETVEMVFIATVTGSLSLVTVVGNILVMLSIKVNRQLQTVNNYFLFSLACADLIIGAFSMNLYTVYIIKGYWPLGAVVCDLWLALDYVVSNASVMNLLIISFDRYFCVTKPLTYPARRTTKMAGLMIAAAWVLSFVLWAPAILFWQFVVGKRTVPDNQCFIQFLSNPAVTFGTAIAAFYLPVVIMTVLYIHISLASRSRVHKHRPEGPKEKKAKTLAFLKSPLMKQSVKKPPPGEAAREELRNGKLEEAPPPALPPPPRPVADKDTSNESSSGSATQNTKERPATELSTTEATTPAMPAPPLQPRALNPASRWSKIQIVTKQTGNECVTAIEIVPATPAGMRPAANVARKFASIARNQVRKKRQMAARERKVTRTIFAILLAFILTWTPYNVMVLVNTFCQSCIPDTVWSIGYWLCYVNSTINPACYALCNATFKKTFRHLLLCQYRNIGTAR
M4 antag – blocks acetylcholine activation of human M4 receptor; CHO-hM4 cells, ACh EC80, Fluo-8 calcium fluorescence; inhibition, % at 3 µM; AID 624125; 0.73% of 360,000 active; P08173;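 active = inhibition above its plate's cutoff, the mean inhibition of sample wells plus 3 SD, cut at about 27% in these data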;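 note: 0% = acetylcholine EC80 with DMSO and 100% = DMSO without agonist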
OXTR potentiate – potentiators of human oxytocin receptor. P30559. CHO-OTR cells, Fluo-8 calcium fluorescence, potentiator mode; 0% = oxytocin EC15, 100% = EC100. activation, % at 3 µM. 0.061% of 320,000 active. AID 2445;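 active = activation above that plate's cutoff, the mean activation of tested compounds plus 3 SD, cut at about 6.6% in these data, passing the limit was not always enough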;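 note: 100% uses oxytocin at 75 nM as the full agonist control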
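Replication – single well per compound, singlicate · Assay system – CHO cell line stably expressing human OTR · Timing – 6 min pre-incubation, 100 s read · Measure – normalized max/min fluorescence ratio, % activation · Doses – 3.0 µM, one dose · Detection – Fluo-8 calcium dye fluorescence · Probe or stimulus – oxytocin near EC15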
OXTR ag – human OXTR agonism; P30559; CHO-OTR cells, Fluo-8 calcium fluorescence; normalized: DMSO 0%, oxytocin 100%; activation, % at 3 µM; 0.32% of 320,000 active; AID 2435;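 active = activation above the mean of all tested compounds plus 3 SD, cutoff set per screening run, cut at about 20% in these data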;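 note: peak over basal fluorescence ratio from a 100 s FLIPR kinetic read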
M4 PAM – potentiates acetylcholine response at human M4 receptor; activation, % at 3 µM; CHO-K1 hM4/Gqi5, Fluo-8 calcium fluorescence, ACh EC20; 0% = ACh EC20, 100% = maximal ACh; AID 624126; 0.4% of 360,000 active; P08173;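 active = activation above its plate's cutoff, the mean activation of sample wells plus 3 SD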
V1aR counter – activates human V1a receptor in oxytocin agonist counter-screen | P37288 | CHO-V1R cells, Fluo-8 calcium fluorescence, agonist mode; 0% DMSO, 100% 3 nM vasopressin | activation, % at 3 µM | 0.25% of 320,000 active;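 active = activation above the mean activation of all tested compounds plus 3 SD, per screening run, cut at about 20% in these data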;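 note: signal is peak over basal fluorescence ratio across a 100 second FLIPR read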
* marks the source's active call; other numbers are inactive results; . = not tested or not shown. This is a sample that favours compounds with a hit; in the whole collection about 1.5% have one here.

SMILES | M4 ag | M4 antag | OXTR potentiate | OXTR ag | M4 PAM | V1aR counter
O=C(NCc1ccco1)C1C(=O)Nc2ccccc2C(=O)N1C1CCCCC1 (stereo unspecified) | 1.6 | 4.1 | . | . | 2.8 | .
CC(C)(C)NC(=O)C1c2ccccc2OCC(=O)N1CCCN1CCOCC1 (stereo unspecified) | 0.1 | -3.8 | . | . | 16.7 | .
Cc1cc(C)c2c(N)c(C(=O)NC3CC3)sc2n1 | 56.1* | 66.8* | -8.4 | -0.9 | 34.0* | 0.3
CCOC(=O)C(=O)N(C)c1c(CC)nc2c(OCCC3CCCCC3)cccn12 | -2.7 | -9.0 | . | . | 3.0 | .
O=C(CN1CCC(C(=O)c2ccc(Cl)cc2)CC1)Nc1ccc2c(c1)OCCO2 | 3.0 | 2.7 | -8.2 | 3.2 | -8.1 | 3.6
CC(=O)c1sc2nc(-c3ccccc3)cc(C)c2c1N | 21.3 | 12.9 | 3.5 | -2.8 | 42.4* | -0.5
Cc1ccc(NC(=O)N2CCc3ccccc3C2)c(C)c1 | 1.6 | -9.5 | -1.5 | -1.4 | 19.0* | 1.4
c1ccc(CCNc2ncnc3scc(C4COc5ccccc5O4)c23)cc1 (stereo unspecified) | -0.7 | 38.0* | -3.4 | -0.2 | -18.8 | 0.1
O=C(/C=C/c1cccc([N+](=O)[O-])c1)N1CCN(S(=O)(=O)c2cccs2)CC1 | 3.4 | -8.7 | -1.7 | 0.5 | -3.0 | 0.0
COc1cc(CNc2ncnc3c2ncn3[C@H]2CN(Cc3cc(OC)c(OC)c(OC)c3)C[C@@H](CO)O2)cc(OC)c1OC | -0.4 | -21.4 | . | . | 22.2* | .
Cn1cncc1C#Cc1c(C=O)[nH]c2ccccc12 | 0.4 | 1.4 | 1.3 | -1.8 | 7.0 | -1.5
COC(=O)c1sccc1NC(=O)Nc1ccc(Cl)c(Cl)c1 | 3.9 | 27.6* | -7.2 | -0.6 | -18.8 | 2.0
CCCCCC(=O)NNC(=O)c1ccc(-c2ccccc2)cc1 | 0.3 | -1.5 | -7.3 | -0.5 | 12.7 | -0.1
C(=C\c1ccccc1)/CN1CCN(C(c2ccnc3ccccc23)c2nnnn2C2CCCC2)CC1 (stereo unspecified) | 0.8 | 31.2* | . | . | -15.0 | .
CCC[C@@H](CN1CCC[C@H]1CN1C(N)=NC[C@@H]1Cc1ccccc1)N1C[C@@H]([C@H](C)CC)N(CCCC2CCCC2)C1=N | 8.1 | 41.5* | -1.5 | 3.0 | -15.8 | 4.3
Nc1[nH]c(C(=O)c2ccccc2)c(-c2ccc(Cl)c(F)c2)c1C(=O)NCCc1c[nH]c2ccccc12 | 6.4 | 2.1 | . | . | 0.5 | .
CCN1CCN(C(=O)c2ccc(Cl)c(S(=O)(=O)N(C)c3ccccc3)c2)CC1 | 2.8 | -1.4 | -10.0 | 2.0 | 20.0* | 0.6
OC(CCN1CCOCC1)(c1ccc(Cl)cc1)C1CCCCC1 (stereo unspecified) | -1.3 | 39.2* | -5.6 | -2.7 | -14.5 | -1.7
COc1ccc(C(=O)NC(=S)Nc2ccc(S(N)(=O)=O)cc2)cc1 | 0.2 | -0.3 | -6.4 | 0.5 | -1.4 | 1.1
CC1(C)CC(=O)C2=C(C1)NC(=O)CC2c1cc2c(cc1Br)OCO2 (stereo unspecified) | 2.9 | -0.6 | 4.0 | 1.2 | 24.0* | 0.5
N#C/C(=C\c1ccccn1)c1nc2ccccc2s1 | 19.6 | 17.5 | -16.1 | 27.5* | -10.1 | 30.6*
CCOC(=O)c1c(NC(=O)c2nn(C)cc2[N+](=O)[O-])sc(C)c1C | 1.1 | 0.2 | -19.6 | -1.5 | -0.4 | -1.8
COc1ccc(N2C(=O)Cc3c2nc(N)c(C#N)c3N)cc1 | 1.6 | 27.6* | -3.5 | 0.9 | 9.6 | 0.7
COC(=O)c1cc(S(=O)(=O)N2CCCC(C)C2)c[nH]1 (stereo unspecified) | 1.0 | -0.9 | -6.7 | -0.4 | 0.4 | 1.4
COC(=O)c1ccc(NS(=O)(=O)c2ccc3c(c2)n(C)c(=O)n3C)cc1 | 4.2 | -1.9 | -17.0 | 8.6 | 6.6 | 5.4
SMILES | M4 ag | M4 antag | OXTR potentiate | OXTR ag | M4 PAM | V1aR counter
O=C(O)c1cnn(-c2nc(-c3ccc(F)cc3)cs2)c1C(F)(F)F | -0.2 | -6.0 | -4.3 | 0.2 | 23.4* | 0.1
COc1cccc(C2SCC(=O)N2c2ccc(C)cc2)c1OC (stereo unspecified) | -0.5 | 64.9* | 2.8 | -0.9 | -38.9 | -0.7
CN1CCN(C(c2cccc(Cl)c2)c2ccccc2Cl)CC1 (stereo unspecified) | 3.2 | 63.8* | -8.0 | 3.6 | -16.2 | 3.5
Cc1ccc(C(=O)CSc2cc(C)[nH]c(=O)n2)cc1 | 1.0 | 1.3 | -0.7 | -1.6 | 1.5 | -0.8
O=C(CCc1nnc(-c2ccccc2)o1)c1ccc(Cl)cc1 | 2.4 | 12.6 | -1.8 | 0.1 | 33.3* | -1.0
O=C(NCc1ccco1)c1cccc2c1C(=O)c1ccc(N3CCCC3)cc1S2(=O)=O | 40.1* | -10.0 | 1.8 | 6.8 | -11.2 | 5.9
CCOC(=O)C1(C)CCCN(C(=O)c2snnc2C)C1 (stereo unspecified) | 0.2 | -11.4 | . | . | 3.3 | .
Cc1ccc2c(c1)N(C(=O)CCC(=O)N1CCN(c3ccccn3)CC1)CC(C)O2 (stereo unspecified) | 3.5 | 2.8 | -0.6 | -2.2 | -4.6 | -0.5
COc1ccc(NS(=O)(=O)c2ccc(-c3coc(C)n3)cc2)cc1OC | 27.5 | 46.9* | -11.3 | 8.7 | -14.2 | 7.3
COc1ccc2c(c1)CCC(=O)[C@H](O)C[C@H](c1ccccc1)OC2=O | 8.7 | -5.0 | . | . | 18.1 | .
CCC(C)C(NC(=O)C1CCC(=O)N1C(=O)OCc1ccccc1)C(=O)NC(Cc1ccccc1)C(N)=O (stereo unspecified) | 1.5 | 2.2 | 5.4 | 0.9 | -2.9 | -0.3
CCOC(=O)c1c(C)nsc1NC(=O)C1CCCCC1 | -0.7 | -25.8 | -3.8 | -1.9 | 13.5* | -1.2
Cc1ccc(CNc2ccc(N3CCOCC3)cc2)cc1 | 1.7 | -19.6 | -3.7 | 0.1 | 13.9* | -0.2
CCOC(=O)C1(C)CCCCN1C(=O)c1cccnc1 (stereo unspecified) | 0.7 | -16.1 | . | . | 19.3* | .
COc1ccc(C(=O)c2sc(Nc3ccccc3)c(C(=O)Nc3ccc(OC)c(OC)c3)c2N)cc1 | 2.4 | -11.1 | -7.5 | 3.0 | 1.0 | 1.4
Cc1ccccc1C(=O)NC1CC2CCCC(C1)N2CC(C)C (stereo unspecified) | -0.6 | 27.4* | . | . | -11.0 | .
Cc1ccc2nc(SCC(=O)NCC3CCCO3)c(C#N)cc2c1 (stereo unspecified) | 0.0 | -2.0 | -0.8 | -2.5 | 4.4 | -0.6
Clc1ccc(-c2ccc(CNCC3CCCO3)o2)cc1 (stereo unspecified) | 2.2 | 0.1 | -4.5 | 4.8 | -4.8 | 2.0
CC(C)(C)c1ccc(COC(=O)Nc2ccc(F)cc2)cc1 | 2.6 | -3.0 | -3.2 | -1.5 | 4.2 | 0.0
Cn1ccnc1C1CCCCN1Cc1nc(-c2ccc3c(c2)OCO3)no1 (stereo unspecified) | -0.6 | 26.6* | -10.9 | -0.4 | -25.1 | 0.6
CC(C)CC(=NNC(=O)c1ccncc1)c1cc(Cl)ccc1O | 40.0* | -3.8 | . | . | -2.9 | .
